SIAE inh: human SIAE inhibitors, primary screen, biochemical, fluorescence polarization, FP-Rh probe, 1536-well HTS | 370,000 compounds, 0.69% hits | inhibition, % at 9.66 µM | SIAE FP-Rh probe binding | AID 1053197, 2014;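 active means inhibition above a cutoff: mean of compounds within the control limits plus 3 SD of those, cut at about 17% in these data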;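 further: 0% = plate median of compound wells and 100% = probe without SIAE protein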
TCR-CD3 inh: inhibitors of human TCR-CD3 interaction, primary screen, biochemical, fluorescence, TAMRA-labeled TCR probe; T-cell receptor (TCR); inhibition, % at 9.4 µM; 360,000 compounds, 0.37% hits; in the data active means inhibition above about 19%;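 further: recombinant mutant TCR 2C K166C tagged with TAMRA read by polarization; 0% = receptor in buffer alone and 100% = receptor with positive control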
ABHD4 inh: ABHD4 inhibitors, primary screen, biochemical, fluorescence polarization, mouse. AID 720543, 2013. purified mABHD4, FP-Rh probe fluorescence polarization. 370,000 compounds, 0.54% hits. inhibition, % at 8.92 µM. (Lyso)-N-acylphosphatidylethanolamine lipase (Mus musculus), Q8VD66;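 active means inhibition exceeding the mean over every tested compound plus 3 SD, cut at about 30% in these data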;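 further: 0% = plate median of compound wells and 100% = S159A mutant with DMSO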
Target sequence (Q8VD66 whole entry, looked up): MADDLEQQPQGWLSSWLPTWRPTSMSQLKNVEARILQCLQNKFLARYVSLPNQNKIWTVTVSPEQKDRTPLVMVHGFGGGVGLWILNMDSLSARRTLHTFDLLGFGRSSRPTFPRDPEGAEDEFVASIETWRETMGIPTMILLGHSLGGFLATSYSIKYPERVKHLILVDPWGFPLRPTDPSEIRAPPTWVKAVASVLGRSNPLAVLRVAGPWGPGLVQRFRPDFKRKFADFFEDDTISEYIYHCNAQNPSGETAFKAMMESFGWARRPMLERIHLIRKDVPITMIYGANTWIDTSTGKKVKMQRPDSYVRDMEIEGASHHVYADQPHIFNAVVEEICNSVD
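Material: mouse ABHD4 enzyme, wild type; Benchmarks: S159A mutant high control, sample median low control; Buffer or medium: HEPES pH 7.0, NaCl, Pluronic buffer; Signal: fluorescence polarization; Read-out: percent inhibition of probe binding, normalized to plate controls; Timing: pre-incubation 45 min, probe exposure 60 min, at 25 °C; Dosing: 8.92 µM, single dose.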
rCAG binder: binders of r(CAG) RNA repeats, primary screen, biochemical, fluorescence; 370,000 compounds, 1.3% hits; AID 651821, 2012; inhibition, % at 3 µM; r(CAG) RNA repeat, TO-PRO-1 dye displacement fluorescence;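 active means inhibition above the plate cutoff, the mean of all test compounds on that plate plus 3 SD, cut at about 35% in these data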;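 further: 0% = DMSO alone and 100% = 100 µM mitoxantrone as full dye displacement; higher means more dye released from RNA so lower well fluorescence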
PRMT1 FP inh: PRMT1 methyltransferase inhibitors, primary screen, biochemical, fluorescence polarization. recombinant PRMT1, activity-based probe fluorescence polarization. inhibition, % at 2.79 µM. 370,000 compounds, 1.3% hits. AID 652257, 2013;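 active means inhibition above about 21% made by adding two undisclosed values, limit read from the data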
SIAE confirm: human SIAE inhibitors, retest, confirmation, biochemical, fluorescence polarization, FP-Rh probe, triplicate. inhibition, % at 9.66 µM. shares compounds with SIAE inh. SIAE FP-Rh activity-based probe. 2,300 compounds, 13% hits. AID 1117263, 2014;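 active means mean inhibition of the replicates above the hit cutoff set in the primary screen, cut at about 17% in these data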;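 further: 0% = SIAE with DMSO and probe and 100% = probe without SIAE; inhibitors lower polarization as more probe stays unbound to SIAE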
Numbers without * were called inactive; / = no result given. Rows were chosen to be rich in hits. Some 3.3% of all compounds tested hit in one or more screens of this group.

SMILES | SIAE inh | TCR-CD3 inh | ABHD4 inh | rCAG binder | PRMT1 FP inh | SIAE confirm
Cc1ccc(C2(C)NC(=O)N(CC(=O)NNC(=O)c3ccccc3)C2=O)cc1 (stereo unspecified) | 6 | 3 | 0 | 4 | -4 | /
Cc1nc(N2CCN(c3ccccn3)CC2)c2c(C)c(C(=O)Nc3c(C)cc(Br)cc3C)sc2n1 | 17* | 6 | -10 | 1 | 0 | -19
CNc1oc(Cc2cccc3ccccc23)nc1C#N | 18* | -1 | -2 | 0 | -5 | 2
COC(=O)[C@]12C[C@H](CC(=O)NCc3cccc(C(F)(F)F)c3)C(=O)N(Cc3ccc(Cl)cc3Cl)C1=C[C@H](C1CCCC1)O[C@@H]2C | 1 | / | -8 | 5 | 2 | /
C[C@H](NC(=O)CCCn1nnc2ccccc2c1=O)C(=O)O | 17* | 0 | 9 | 1 | -8 | 0
O=C(c1ccccc1F)N1CCN(c2ccccc2)CC1 | 17* | 2 | -7 | -2 | 0 | 0
O=C(Cc1ccc(Nc2nc3ccc(Br)cc3[nH]2)cc1)NCCc1cccs1 | 20* | -1 | 16 | 1 | 0 | 7
COc1ccccc1N1CCN(CCCCOc2cccc3ccccc23)CC1 | 50* | 2 | 14 | -7 | -3 | 7
S=c1[nH]nc(COc2ccccc2)n1/N=C/C=C/c1ccccc1 | 6 | 5 | -4 | 10 | 19 | /
CC(C)(C)NC(=O)Cn1nnc(-c2ccc(Cl)cc2)n1 | -1 | -4 | -10 | -3 | -3 | /
COc1ccc2c(c1)-c1nc(NC(=O)c3ccco3)sc1CC2 | 19* | 2 | -9 | 5 | 0 | -10
O=C(NNc1c2ccccc2nc2ccccc12)c1ccccc1O | 19* | -1 | 28 | 33 | 4 | 18*
C[C@@H]1COc2cccc(NC3CC3)c2S(=O)(=O)N1 | -1 | 2 | 1 | -1 | -1 | /
COc1ccc(-c2cc(-c3c(O)c(OC)c4occc4c3OC)[nH]n2)cc1OC | 19* | 1 | 6 | 16 | 2 | 5
O=C(O)CC(C(=O)O)c1ccc(OCCCCOc2ccc(C(CC(=O)O)C(=O)O)cc2)cc1 (stereo unspecified) | 19* | 15 | 1 | 6 | 0 | 1
O=C(Nc1ccc2c(c1)OCO2)c1ccc(N2CCCC2)c([N+](=O)[O-])c1 | 22* | 2 | 7 | 9 | 1 | 3
CC(C)CNC(=O)OCc1cn(Cc2cc(F)ccc2F)nn1 | -1 | / | -1 | 4 | 0 | /
COc1ccc(-c2cc(NC(=O)Cc3c(C)[nH]c4ccccc34)ccc2Nc2cccnc2)cc1OC | 17* | 0 | 5 | 16 | 2 | 6
COc1ccc(CN(CCN2CCOCC2)C(=O)c2ccc(F)cc2F)cc1OC | 0 | / | -1 | 1 | -3 | /
COc1ccc(/C=C2\Oc3cc(OCC(=O)N4CC(O)C[C@H]4C(=O)O)ccc3C2=O)c(OC)c1OC (stereo partly specified) | -9 | -8 | 0 | 26 | -1 | /
COCCN(Cc1ccc(C)cc1)C(=O)[C@H]1O[C@@H](n2cnc(C(N)=O)n2)[C@H](O)[C@@H]1O | 21* | -7 | -8 | -1 | 4 | 20*
CN(Cc1ccccc1)S(=O)(=O)c1cccc(C(=O)OCc2ccc(C(F)(F)F)cc2)c1 | 0 | / | -4 | 2 | 0 | /
COc1ccc(/C=C2\SC(=S)N(CCCCCC(=O)Nc3cc(C)on3)C2=O)cc1OC | -2 | -11 | -7 | 3 | -4 | /
COc1ccc(C(C)(C)C)cc1NC(=O)Nc1ccc2c(c1)OCO2 | 21* | 6 | -4 | 6 | 2 | 6
Cc1nn(Cc2ccc(Cl)cc2Cl)c(C)c1NC(=O)c1nc2n(n1)C(C(F)F)CC(C)N2 (stereo unspecified) | 31* | -5 | 6 | 3 | 0 | 2
SMILES | SIAE inh | TCR-CD3 inh | ABHD4 inh | rCAG binder | PRMT1 FP inh | SIAE confirm
COc1ccccc1C(=O)NC1CCCCN(Cc2cccc(F)c2)C1=O (stereo unspecified) | -4 | / | 1 | 2 | 0 | /
CC(=O)Nc1ccc(S(=O)(=O)N2CCCC3CCCCC32)cc1 (stereo unspecified) | 22* | -4 | -7 | 0 | 1 | -3
Cc1ccccc1-c1nn(-c2ccc(F)cc2F)cc1CNCCCN(C)C | 18* | 12 | 2 | 1 | -3 | 7
COc1ccc2c(c1)CCc1sc(NC(=O)c3ccc(C)cc3)nc1-2 | 18* | 4 | 10 | 5 | -2 | 1
Cc1ccc(OCCC(=O)OCC(=O)Nc2ccc(C)cc2Cl)cc1 | -7 | -5 | -19 | -5 | 6 | /
OC[C@H]1CC[C@@H]2O[C@H](CCc3ccc(-c4ccc(F)cc4)cc3)[C@@H](n3cc(C4CC4)nn3)C[C@@H]2O1 | 2 | / | -13 | 8 | -2 | /
O=C(O)c1ccccc1NN=Cc1ccccc1 | 18* | -8 | 6 | 3 | 0 | 2
C=CCN(Cc1ccc2c(c1)OCO2)C(C#CC1CC1)C(C)C (stereo unspecified) | 1 | / | 7 | 3 | 0 | /
CC(C)Cc1nnc(NC(=O)CCC(=O)NCc2ccccc2Cl)s1 | 18* | 6 | 7 | 2 | -3 | -3
Cc1[nH]c2ccccc2c1/C=N/NC(N)=S | 7 | -6 | 6 | 0 | 7 | /
CCOC(=O)N1CCN(C(=O)C[C@H]2C[C@@]3(C(=O)OC)C(=C[C@H](C4CCCC4)O[C@@H]3C)N(Cc3ccc(Cl)cc3Cl)C2=O)CC1 | -6 | / | -12 | 5 | 0 | /
Cc1ccc(OCC(=O)Nc2ccc(S(=O)(=O)Nc3cc(C)nc(C)n3)cc2)c(C)c1 | -6 | 3 | -2 | 17 | 1 | /
CS(=O)(=O)c1cnc(-c2ccccc2)nc1Sc1ccc(F)cc1 | 17* | 3 | 4 | 3 | -2 | 5
Cc1cccc(-c2cccc3c4c([nH]c23)[C@@H]2C[C@H](N(C)C(=O)c3ccccc3C)[C@H]([C@H](C)O)C(=O)N2CC4)c1 | -5 | / | 3 | 8 | 1 | /
O=C(NCCOc1ccccc1)c1ccccc1SCC(=O)N1CCCC1 | -10 | 1 | -2 | -1 | -1 | /
O=C(Nc1ccn(CCCNCC2CCCO2)c(=O)n1)OCc1ccccc1 (stereo unspecified) | 1 | -1 | -9 | 2 | 3 | /
Cc1nn(Cc2ccc(Cl)cc2Cl)c(C)c1NC(=O)C1C2CCC(O2)C1C(=O)O (stereo unspecified) | 20* | 4 | 0 | -5 | 2 | 3

Screening results deposited in PubChem by The Scripps Research Institute Molecular Screening Center.
